Results reported in ChEMBL document CHEMBL5137045, “Discovery of 2-(furan-2-ylmethylene)hydrazine-1-carbothioamide derivatives as novel inhibitors of SARS-CoV-2 main protease” (Eur J Med Chem, 2022).
Calls of active or inactive are those of the source. No cut-off for these calls is given here.

Legend:
[1] = biological target: T1, Replicase polyprotein 1ab (Severe acute respiratory syndrome coronavirus 2, UniProt P0DTD1); assay: Inhibition of SARS CoV-2 main protease using DABCYL-KTSAVLQSGFRKM-E(EDANS)-NH2 as substrate preincubated for 30 mins followed by substrate addition and measured after 20 mins
[2] = biological target: Replicase polyprotein 1ab (Severe acute respiratory syndrome coronavirus 2) (UniProt P0DTD1); assay: Inhibition of SARS CoV-2 main protease at 50 uM using DABCYL-KTSAVLQSGFRKM-E(EDANS)-NH2 as substrate preincubated for 30 mins followed by substrate addition and measured after 20 mins relative to control; conditions: time 50.0 min
Outline: (§1)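 FRET protease assay in 40 mM PBS, 100 mM NaCl, 1 mM EDTA, 0.1% Triton, pH 7.3. M^pro (0.5 μM) was preincubated with inhibitor 30 min at room temperature, then 20 μM substrate was added. Cleavage fluorescence (ex 360/em 460 nm) was read for 20 min. This covers preliminary screening and IC50; IC50 from Hill1 fit.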

[3] = (§2) Cytotoxicity against African green monkey Vero cells assessed as reduction in cell viability measured after 48 hrs by MTT assay; format: toxicity, cell-based; conditions: chlorocebus sabaeus, Vero cells
Outline: (§3)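 MTT viability assay. Vero cells were kept in MEM and MDCK cells in DMEM, each with 10% FBS and 100 U/mL penicillin/streptomycin, humidified, 5% CO2. Cells were seeded, incubated 18 h, then given compound; vehicle served as blank.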

Procathepsin L = Procathepsin L (Homo sapiens, UniProt P07711); assay: Inhibition of human Cathepsin L using Ac-FR-AFC as fluorescent substrate preincubated for 15 mins followed by substrate addition and measured after 30 mins by fluorescent microplate reader analysis
Procathepsin L, sequence (P07711 whole entry): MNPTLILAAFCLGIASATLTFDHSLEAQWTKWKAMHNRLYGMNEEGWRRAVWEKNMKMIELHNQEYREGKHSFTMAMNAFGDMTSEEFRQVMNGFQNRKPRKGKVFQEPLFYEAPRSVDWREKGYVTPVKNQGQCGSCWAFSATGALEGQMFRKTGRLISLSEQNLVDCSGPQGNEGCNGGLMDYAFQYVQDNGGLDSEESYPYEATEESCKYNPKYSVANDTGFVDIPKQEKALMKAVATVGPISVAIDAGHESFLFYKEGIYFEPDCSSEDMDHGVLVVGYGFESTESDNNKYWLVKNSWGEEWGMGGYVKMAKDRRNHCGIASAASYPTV

MDCK = assay: Cytotoxicity against MDCK cells assessed as reduction in cell viability incubated for 48 hrs by MTT assay; format: toxicity, cell-based, Canis lupus familiaris; conditions: dog; outline: as §3
[4] = biological target: Replicase polyprotein 1ab (Severe acute respiratory syndrome coronavirus 2) (UniProt P0DTD1); assay: Covalent binding affinity to SARS CoV-2 main protease at 15 uM incubated for 3 hrs by Quadrupole-TOF LC-MS/MS analysis
Outline: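 Protease (2 μM) was co-incubated with 15 μM inhibitor on ice for 3 h. The complex was run on Q-TOF LC-MS/MS, and raw mass signal was deconvoluted to give total protein mass.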

[5] = biological target: T1, Replicase polyprotein 1ab; assay: Inhibition of SARS CoV-2 main protease using DABCYL-KTSAVLQSGFRKM-E(EDANS)-NH2 as substrate preincubated for 5 mins followed by substrate addition
Outline: (§4)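 Time-dependence: M^pro was preincubated with various inhibitor concentrations for different times at room temperature before fluorogenic substrate addition. Activity was read as in the standard FRET assay.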

[6] = biological target: T1, Replicase polyprotein 1ab; assay: Inhibition of SARS CoV-2 main protease using DABCYL-KTSAVLQSGFRKM-E(EDANS)-NH2 as substrate preincubated for 180 mins followed by substrate addition; outline: as §4
[7] = biological target: T1, Replicase polyprotein 1ab; assay: Inhibition of SARS CoV-2 main protease using DABCYL-KTSAVLQSGFRKM-E(EDANS)-NH2 as substrate preincubated for 30 mins followed by substrate addition; outline: as §1
Vero = assay: as §2; format: toxicity, cell-based; conditions: chlorocebus sabaeus, vero, 48 h; outline: as §3
[8] = biological target: Replicase polyprotein 1ab (Severe acute respiratory syndrome coronavirus 2) (UniProt P0DTD1); assay: Reversible inhibition of SARS CoV-2 main protease at 100 uM incubated for 180 mins by ultrafiltration assay
Outline: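 Reversibility: 10 μM M^pro was incubated with 100 μM inhibitor for 180 min and split into four portions, each ultrafiltered a different number of times. Each round added an equal volume of assay buffer, 5 min, 4 °C, 12,000 rpm. Retained protease was diluted to 0.5 μM and assayed for activity; three replicates averaged.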

[9] = biological target: Replicase polyprotein 1ab (Severe acute respiratory syndrome coronavirus 2) (UniProt P0DTD1); assay: Non-competitive inhibition of SARS CoV-2 main protease using DABCYL-KTSAVLQSGFRKM-E(EDANS)-NH2 as substrate at varying concentrations preincubated for 3 hrs followed by substrate addition by Lineweaver-burk plot analysis
Outline: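 Kinetics: 0.5 μM M^pro was preincubated 3 h with DMSO or inhibitor, then varying fluorogenic substrate concentrations started the reaction. Three replicates, curve-fitted.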

[10] = biological target: T1, Replicase polyprotein 1ab; assay: Binding affinity to SARS-CoV-2 main protease assessed as dissociation constant by SPR analysis
Outline: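 SPR with M^pro immobilised and an empty first flow channel as reference. Compounds were injected for 60 s at 0.2–100 μM for binding (50 μM for screening). Dissociation was followed for 100–200 s at 30 μL/min. […] K_D came from a 1:1 kinetic binding fit.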

SMILES | IC50 [1] [µM] | inhibition [2] [%] | further results
NC(=S)N/N=C/c1ccc(-c2ccc3cccnc3c2)o1 | 10.4 | 92.3 | –
Cc1cc(C(=O)O)ccc1-c1ccc(/C=N/NC(N)=S)o1 | 4.69 | 98.5 | –
N#Cc1cc(-c2ccc(/C=N/NC(N)=S)o2)ccc1O | 4.14 | 107 | –
NC(=S)N/N=C/c1ccc(Cc2ccccc2)o1 | 1.55 | 100 | CC50 at 48 h [3]: 100 µM; IC50 (Procathepsin L): 8.09 µM; CC50 (MDCK): > 100 µM
NC(=S)N/N=C/c1ccc(-c2ccc(Cl)c(C(=O)O)c2)o1 | 25.4 | 93.6 | –
COc1ccc(-c2ccc(/C=N/NC(N)=S)o2)cc1OC | 5.81 | 102 | –
NC(=S)N/N=C/c1ccc(-c2ccncc2)o1 | 7.09 | 95.4 | –
NC(=S)N/N=C/c1ccc(-c2cccc(C(=O)O)c2Cl)o1 | 40.6 | 84.4 | –
Cc1cc([N+](=O)[O-])c(-c2ccc(/C=N/NC(=O)c3nonc3N)o2)cc1Cl | 25 | 70.9 | –
NC(=S)N/N=C/c1ccc(-c2ccc(O)c(C(=O)O)c2)o1 | 9.09 | 115 | –
NC(=S)N/N=C/c1ccc(-c2ccc(C(=O)O)c(O)c2)o1 | 1.57 | 102 | Activity [4]: Active; IC50 [5]: 42.8 µM; IC50 [6]: 0.85 µM; IC50 [7]: 6.18 µM; CC50 (Vero): > 100 µM; IC50 (Procathepsin L): 16.3 µM; CC50 (MDCK): > 100 µM; inhibition [8]: Active; inhibition [9]: Active
Cc1cc(-c2ccc(/C=N/NC(=O)Cn3nnnc3N)o2)c([N+](=O)[O-])cc1C | 17.5 | 86 | –
NC(=S)N/N=C/c1ccc(-c2ccc(F)nc2)o1 | 8.76 | 97.4 | –
NC(=S)N/N=C/c1ccc(-c2cccc(C(=O)O)c2)o1 | 10.9 | 85.1 | –
NC(=S)N/N=C/c1ccc(-c2cccc([N+](=O)[O-])c2)o1 | 8.08 | 81.6 | –
NC(=S)N/N=C/c1ccc(-c2ccc(C(=O)O)cc2F)o1 | 8.14 | 101 | –
NC(=S)N/N=C/c1ccc(-c2ccc(C(=O)O)c(Cl)c2)o1 | 32.5 | 89 | –
NC(=S)N/N=C/c1ccc(-c2ccc(C(=O)O)cc2)o1 | 17.5 | 89.4 | –
NC(=S)N/N=C/c1ccc(-c2cnc3ccccc3c2)o1 | 10.3 | 88.9 | –
NC(=S)N/N=C/c1ccc(-c2ccccc2)o1 | 4.05 | 100 | –
Nc1nonc1-c1nc2ccccc2n1CC(=O)N/N=C/c1ccc(-c2cccc(C(=O)O)c2)o1 | 21.3 | 65 | Kd [10]: 27.7 µM
NC(=S)N/N=C/c1cc(-c2ccc(C(=O)O)cc2)co1 | 24.6 | 90.9 | –

SMILES | IC50 [1] [µM] | inhibition [2] [%] | further results
NC(=S)N/N=C/c1cccc(-c2ccc(C(=O)O)cc2)c1 | 5.44 | 99.2 | –
NC(=S)N/N=C/c1ccc(-c2ccc(S(N)(=O)=O)cc2)o1 | 5.39 | 98.5 | –
NC(=S)N/N=C/c1ccc(-c2ccc(C(=O)O)cc2)s1 | 5.78 | 95.1 | –
NC(=O)c1ccc(-c2ccc(/C=N/NC(N)=S)o2)cc1 | 4 | 94.2 | –
NC(=S)N/N=C/c1ccc(-c2cc(C(=O)O)ccc2Cl)o1 | 10 | 97.2 | –
Cc1c(NC(=S)N/N=C/c2ccc(-c3ccc([N+](=O)[O-])cc3)o2)c(=O)n(-c2ccccc2)n1C | 10.8 | 95 | –
COc1ccc(-c2ccc(/C=N/NC(=O)Cn3c(-c4nonc4N)nc4ccccc43)o2)c([N+](=O)[O-])c1 | – | < 20 | –
O=[N+]([O-])c1cccc(-c2ccc(/C=N/NC(=S)NC3CCS(=O)(=O)C3)o2)c1 (stereo not given) | – | 30.2 | –
NC(=S)N/N=C/c1ccc(-c2cccc3ccccc23)o1 | – | 73.2 | –
CCOC(=O)c1ccc(NC(=S)Nc2c(C)n(C)n(-c3ccccc3)c2=O)cc1 | – | < 20 | –
C=CCNC(=S)N/N=C/c1ccc(-c2cc(C(=O)O)cc(C(=O)O)c2)o1 | – | 34.2 | –
O=C(N/N=C/c1ccc(-c2ccc([N+](=O)[O-])cc2)o1)c1cc2ccccc2cc1O | – | < 20 | –
NC(=S)N/N=C/c1ccc(-c2ccc([N+](=O)[O-])cc2)o1 | 9.69 | 81.1 | –
O=C(CSc1nnnn1-c1ccccc1)N/N=C/c1ccc(-c2ccccc2C(=O)O)o1 | – | 45.3 | –
C=CCNC(=S)N/N=C/c1ccc(-c2ccc([N+](=O)[O-])cc2)o1 | – | 51.4 | –
O=C(NCCCn1ccnc1)/C(=C\c1ccc(-c2cccc([N+](=O)[O-])c2)o1)NC(=O)c1ccccc1 | – | 28.8 | –
O=C(N/N=C/c1ccc(-c2cccc(C(=O)O)c2)o1)Nc1ccc(Cl)cc1 | – | 44.6 | –
Cc1c(NC(=S)NC(=O)c2cccc(I)c2)c(=O)n(-c2ccccc2)n1C | – | < 20 | –
O=C(CNC(=O)c1ccccc1F)N/N=C/c1ccc([N+](=O)[O-])o1 | – | < 20 | –
COCc1cc(C)nc(OCC(=O)N/N=C/c2ccc(-c3ccc(C(=O)O)cc3)o2)c1C#N | – | 36.2 | –
O=C(Cn1c2ccccc2c(=O)c2ccccc21)N/N=C/c1ccc(-c2ccc([N+](=O)[O-])cc2Cl)o1 | – | 24.1 | –
